Source: PubChem BioAssay
An excerpt weighted towards active compounds, which were near 5.7% of everything screened.
Calb FLC – C. albicans growth inhibition with fluconazole, primary screen, CaCi-2 strain, Alamar Blue fluorescence; C. albicans CaCi-2 (fluconazole-resistant clinical isolate) + fluconazole, 48 h; growth inhibition, % (test concentration not listed); actives 0.57% (n = 300,000); AID 1979, 2009;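 active = growth inhibition above about 58% in most replicates, limit read from the data, passing the limit was not always enough; inconclusive = exactly half the replicates above a set limit; inactive = most replicates below a set limit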;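 note: all wells also contain fluconazole at 8 µg/ml as a sub-toxic cotreatment; 0% = median of DMSO wells and 100% = median of geldanamycin control wells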
Mdm2 MdmX PPI – inhibitors of human Mdm2-MdmX association, primary screen, cell-based, luminescence, split luciferase, SaOS-2, uHTS. Protein Mdm4 (Homo sapiens) + E3 ubiquitin-protein ligase Mdm2 (Homo sapiens), …. SaOS-2 split-luciferase Mdm2/MdmX complementation. inhibition, % at 8 µM. actives 3% (n = 330,000). AID 485346, 2010;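 active = inhibition of at least 50% at 8 µM in the primary screen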
CSC inhib – cancer stem cell viability inhibitors, primary screen, luminescence. cancer stem cell-like cells viability. inhibition, % at 7.5 µM. actives 1.1% (n = 300,000); in the data active = inhibition above about 75%; inconclusive = no clear call, values can overlap the other calls; tested in HMLE shEcad cells
T cruzi repl – inhibitors of intracellular T. cruzi growth, primary screen, luminescence, NIH3T3 host cells. actives 1.4% (n = 300,000). T. cruzi beta-gal in NIH3T3, 90 h. inhibition, % (test concentration not listed);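 active = mean inhibition across valid replicates above about 55%, limit read from the data; inconclusive = mean below that limit but half or more replicates reach it; inactive = mean below it, under half of replicates reach it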;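 note: signal also drops with host cell toxicity which is not excluded here; 0% = plate median of DMSO wells and 100% = zero luminescence signal; higher percent means less beta-gal luminescence so fewer parasites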
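Test system: β-gal T. cruzi (Tulahuen C4) inside NIH/3T3 cells / Quantity: 5,000 cells/well / Measured by: luminescence from GalScreen with 0.05% NP40, read after 60 min / Medium: DMEM plus 2% FBS / Measure: parasite load inhibition, % / Reagent: Tulahuen C4 trypomastigotes, 5000/well / Schedule: co-culture of at least 90 h after 3 h attachment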
SKKanGAS inh – S. pyogenes SKKanGAS growth inhibitors in kanamycin, primary screen, streptokinase expression inhibitor project, SKKanGAS strain, BacTiter-Glo luminescence; 6 h; inhibition, % at 7.5 µM; actives 1.3% (n = 300,000);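 active = mean replicate score, as percent of positive control median, at least 50; inconclusive = mean below 50 but one replicate at or above 50; inactive = mean and every replicate below 50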;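 note: strain carries kanamycin resistance gene driven by streptokinase promoter and grows in 40 µg/ml kanamycin; loss of luminescence reflects streptokinase promoter inhibition or plain growth inhibition; 0% = median of DMSO wells and 100% = positive control at its reference dose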
Beta apoptosis – inhibitors of cytokine-induced beta cell apoptosis, primary screen, luminescence. actives 0.8% (n = 300,000). protection from apoptosis, % (test concentration not listed). INS-1E cytokine-induced death, ATP luminescence, 48 h; percent of positive-control rescue, neutral wells zero;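 active = Every replicate reaches about 75%, or at least half do and their mean reaches it too, limit read from the data; inconclusive = At least half of replicates reach the limit but their mean does not; inactive = Under half of replicates reach the limit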;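 note: 0% = cytokine-treated negative control wells and 100% = positive control rescue; higher means more ATP so stronger rescue from cytokine killing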
* = called active by the depositor; ? = inconclusive; · = not tested or not shown.

SMILES | Calb FLC | Mdm2 MdmX PPI | CSC inhib | T cruzi repl | SKKanGAS inh | Beta apoptosis
CC(=O)c1ccc(N2CCN(C(=O)c3ccc4ccccc4n3)CC2)cc1 | 8 | -20 | -16 | 0 | 5 | -3
O=C(CCCCCNC(=O)c1ccccc1)N=Nc1c(O)[nH]c2c(Br)cc(Br)cc12 | 13 | 3 | 18 | 20 | 59* | 0
c1ccc(Nc2nc(-c3ccncc3)nc3ccccc23)cc1 | ? | 5 | 2 | 27 | -9 | -3
COc1ccc(NS(=O)(=O)c2cccc(C(=O)N/N=C(\C)c3cccnc3)c2)cc1 | · | 19 | · | · | · | ·
CCn1c(=O)c(C(=O)NNC(=O)c2ccccc2Br)c(O)c2ccccc21 | 2 | 37 | · | -5 | 90* | 1
C/C(=N\Nc1nc(C)cc(-c2ccccc2)n1)c1ccc(F)cc1 | -5 | -11 | 17 | 7 | -11 | 78*
CCN(CC)CCNC(=O)c1cc2c(-c3ccc(Cl)cc3)nn(C)c2s1 | -3 | 39 | · | 40 | 1 | ·
c1ccc2sc(SCSc3nc4ccccc4s3)nc2c1 | 1 | 28 | 38 | -3 | 54* | 4
Cc1nn(C2CCS(=O)(=O)C2)c(C)c1CN(C)C(=O)c1ccc(Cl)cc1 (stereo unspecified) | · | 7 | · | · | · | 2
COc1ccc2[nH]c3c(c2c1)CCN1C(=O)C(CC(=O)NCCCN(C)C)C[C@H](C(=O)N2CCCCC2)[C@@]31C (stereo partly specified) | · | 15 | · | · | · | ·
Cc1ccccc1SCC(=O)Nc1cc(C(F)(F)F)ccc1N1CCOCC1 | -1 | 27 | 26 | 65* | -2 | 3
O=[N+]([O-])c1ccc(Sc2cccc[n+]2[O-])c2nonc12 | 1 | · | · | 43 | 102* | ·
CN(C)CCCN(C(=O)c1ccc(S(=O)(=O)N2CCOCC2)cc1)c1nc2ccc(F)cc2s1 | 2 | 4 | 1 | 65* | -3 | ·
CCN(CC)/C(=N\S(=O)(=O)c1ccccc1C)c1ccccc1 | 26 | -1 | 12 | -17 | -5 | ·
CCCc1ccc(C(=O)NNc2cccc(C)c2)cc1 | 97* | -9 | 77* | · | -6 | 7
O=C(COC(=O)CNS(=O)(=O)c1ccc(Cl)cc1)NC1CCCCC1 | · | 3 | · | · | · | ·
COc1ccc(C(=O)NC(=S)NNC(=O)c2cnccn2)cc1OC | 16 | 34 | 38 | -5 | 17 | 82*
O=C(COc1ccc(Cl)cc1Cl)NNC(=S)NCc1ccco1 | 25 | -35 | 0 | -8 | 0 | 1
CCN(C(=O)COC(=O)CNC(=O)C1CCCCC1)c1ccccc1 | · | 20 | · | · | · | ·
CCC(C)NC(=O)c1cn(CC)c2cc(N3CCN(C)CC3)c(F)cc2c1=O (stereo unspecified) | 6 | 8 | 29 | 25 | -4 | -6
CC1(C(=O)Nc2ccc(S(=O)(=O)Nc3ncccn3)cc2)CCCC1 | · | 15 | -12 | · | · | -1
COc1ccc(NS(=O)(=O)c2cccc(C(=O)NC3CCN(Cc4ccccc4)CC3)c2)cc1 | -7 | 33 | 16 | 63* | -2 | 14
Cn1cc(S(=O)(=O)N2CCCC2)cc1C(=O)O | · | -16 | -1 | · | · | 1
Cc1cc(C)c(S(=O)(=O)Nc2ccccc2C(=O)N2CCOCC2)c(C)c1 | -1 | 8 | 6 | -7 | 2 | -8
CC1CC1C(=O)N1CCN(S(=O)(=O)c2cccc(F)c2)CC1 (stereo unspecified) | -1 | 12 | -5 | 3 | 19 | -10
SMILES | Calb FLC | Mdm2 MdmX PPI | CSC inhib | T cruzi repl | SKKanGAS inh | Beta apoptosis
CC(=O)c1sc(NC(=O)c2cc(-c3ccccc3)nn2-c2ccccc2)nc1C | 0 | 32 | 13 | -2 | 23 | -6
O=C(Cn1cnc2ccccc2c1=O)Nc1ccc2c(c1)OCO2 | -8 | -14 | -4 | -3 | -1 | ·
CCc1ccc(NC2=NCC(c3ccccc3)S2)cc1 (stereo unspecified) | -26 | -110 | 1 | 20 | 94* | 10
Cc1ccc(C)c(S(=O)(=O)N2CCN(CC(=O)NC(=O)NCc3ccccc3)CC2)c1 | 12 | 17 | -24 | 56* | -8 | -3
Cc1nnc(C)n1/N=C/c1c(O)ccc2ccccc12 | -6 | -7 | -12 | -13 | -2 | -3
O=C(NC1CCC(Oc2ccc(C(=O)O)cc2)CC1)NC12CC3CC(CC(C3)C1)C2 (stereo unspecified) | · | -7 | -9 | · | · | ·
CCCCc1nnc(NC(=O)CCS(=O)(=O)Cc2ccccc2)s1 | -2 | -14 | -11 | -19 | -1 | -12
CN1CCN(C2CCN(Cc3ccc(O)c4ncccc34)CC2)CC1 | · | 2 | 0 | · | · | -12
O=C(Nc1cccc(S(=O)(=O)N2CCCCC2)c1)c1ccc([N+](=O)[O-])o1 | ? | 30 | 78* | 40 | 42 | -11
C/C(=N\NC(=O)c1cccc(Cl)c1)C1C(=O)c2ccccc2C1=O | -16 | -15 | 93* | 13 | 18 | 10
N#Cc1c(NC(=O)Cn2c(=O)oc3ccccc32)oc(-c2ccccc2)c1-c1ccccc1 | -2 | 0 | 86* | 3 | 32 | 3
C/C(=N\N1C(=O)c2ccccc2NC1c1ccco1)c1ccccc1O (stereo unspecified) | 33 | -13 | -5 | 61* | -7 | 99*
O=C(N/N=C\c1ccc(F)cc1)c1ccc(Cn2cc(Br)c([N+](=O)[O-])n2)o1 | -7 | -4 | 68 | 61* | 3 | 0
O=C(Nc1ccc(S(=O)(=O)N2CCOCC2)cc1)c1ccc([N+](=O)[O-])cc1Cl | -27 | 20 | -5 | 73* | 7 | 4
Nc1ccc2nc(N3CCOCC3)sc2c1 | 12 | -20 | -5 | 76* | -5 | 15
CCN(CC)c1ccc(N=Cc2ccc([N+](=O)[O-])o2)cc1 | 91* | 39 | 23 | 49 | 19 | 75*
COc1cc(OC)cc(-c2nnc(NC(=O)CCS(=O)(=O)c3ccccc3)o2)c1 | 3 | 43 | 13 | -16 | 14 | ·
O=C(COC(=O)/C=C/c1cccc(Br)c1)NC1CCCCCC1 | · | 12 | -14 | · | · | 0
CCOc1ccc(NC(=O)CN(C)C(=O)c2cc(S(=O)(=O)N3CCCCC3)ccc2C)cc1OCC | -2 | 19 | -4 | -4 | -13 | -10
CNC(=O)Nc1cc(C(F)(F)F)cc(C(F)(F)F)c1 | 86* | 33 | 7 | 16 | -14 | 6
